This note sets out measurements from ChEMBL document CHEMBL1126178, “Structure-activity study of hCGRP8-37, a calcitonin gene-related peptide receptor antagonist” (J Med Chem, 1992).

Assay [1] deals with Calcitonin gene-related peptide type 1 receptor (Rattus norvegicus, UniProt Q63118). Put plainly: Binding affinity against [125I]-hCalcitonin gene-related peptide type alpha receptor binding sites in rat brain membrane. The assay is classed as cell membranes.
For assay [2], the species on record is Cavia porcellus. Put plainly: Dose inhibiting the ionotropic response induced by hCGRP-alpha in guinea pig left atrium. It is filed as functional. Conditions: Cardiac atrium. In outline:
(§1)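 Atria were taken from male Hartley guinea pigs (350-400 g) and the prostatic vas deferens from male Sprague-Dawley rats (200-250 g). Tissues were mounted on platinum electrodes in oxygenated Krebs-Ringer at 37 °C and equilibrated 1 h at 0.5-1 g tension. Force-transducer responses were recorded to cumulative hCGRPα concentrations, with test peptide (1 µM) added 10 min before. Values are mean ± SE.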

The species named for assay [3] is Cavia porcellus. Kind of assay: Dose inhibiting the ionotropic response induced by hCGRP-alpha in guinea pig left atrium relative to hCGRP(8-37). It is filed as functional, Cardiac atrium. On the set-up: unit not given here.
The species named for assay [4] is Cavia porcellus. Kind of assay: Dose inhibiting the chronotropic response induced by hCGRP-alpha in guinea pig right atrium. It is filed as functional. The note with it: Cardiac atrium. In outline:
as §1

For assay [5], the species on record is Cavia porcellus. Put plainly: Dose inhibiting the ionotropic response induced by hCGRP-alpha in guinea pig right atrium. It is filed as functional. Conditions: Cardiac atrium. In outline: as §1
The species named for assay [6] is Cavia porcellus. Put plainly: Dose inhibiting the chronotropic response induced by hCGRP-alpha in guinea pig right atrium relative to hCGRP(8-37). The assay is classed as functional, Cardiac atrium. The arrangement: unit not given here.
For assay [7], the species on record is Cavia porcellus. Put plainly: Dose inhibiting the ionotropic response induced by hCGRP-alpha in guinea pig right atrium relative to hCGRP(8-37). It is filed as functional, Cardiac atrium. On the set-up: unit not given here.
For assay [8], the species on record is Rattus norvegicus. Put plainly: Dose inhibiting the twitch response induced by hCGRP-alpha in rat vas deferens. The assay is classed as functional. In outline:
as §1

Assay [9] is filed under the species Rattus norvegicus. Put plainly: Dose inhibiting the twitch response induced by hCGRP-alpha in rat vas deferens relative to hCGRP(8-37). The assay is classed as functional. On the set-up: unit not given here.

Calcitonin gene-related peptide type 1 receptor, sequence (Q63118 whole entry): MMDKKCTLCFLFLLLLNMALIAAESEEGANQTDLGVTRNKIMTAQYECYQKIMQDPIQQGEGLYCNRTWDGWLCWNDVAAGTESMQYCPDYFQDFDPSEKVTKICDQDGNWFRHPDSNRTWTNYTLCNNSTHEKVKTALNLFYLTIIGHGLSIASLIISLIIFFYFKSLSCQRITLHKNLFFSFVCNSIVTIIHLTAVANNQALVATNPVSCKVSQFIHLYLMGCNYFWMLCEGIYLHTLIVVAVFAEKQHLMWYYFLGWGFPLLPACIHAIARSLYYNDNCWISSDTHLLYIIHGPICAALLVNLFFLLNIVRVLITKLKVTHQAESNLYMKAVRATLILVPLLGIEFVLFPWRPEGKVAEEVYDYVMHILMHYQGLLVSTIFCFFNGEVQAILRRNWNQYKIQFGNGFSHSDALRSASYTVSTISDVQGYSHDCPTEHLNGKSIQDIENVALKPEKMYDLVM

Usually IC50 stands for the concentration that gives 50% inhibition. Usually EC50 stands for the midpoint of the concentration-response curve. In the case of `CC(C)C[C@H](NC(=O)CNC(=O)[C@H](C)NC(=O)[C@H](CC(C)C)NC(=O)[C@H](CCCN=C(N)N)NC(=O)[C@@H](N)Cc1c[nH]cn1)C(=O)N[C@@H](CC(C)C)C(=O)N[C@@H](CO)C(=O)N[C@@H](CCCN=C(N)N)C(=O)N[C@@H](CO)C(=O)NCC(=O)NCC(=O)N[C@H](C(=O)N[C@H](C(=O)N[C@@H](CCCCN)C(=O)N[C@@H](CC(N)=O)C(=O)N[C@@H](CC(N)=O)C(=O)N[C@@H](Cc1ccccc1)C(=O)N[C@H](C(=O)N1CCC[C@H]1C(=O)N[C@H](C(=O)N[C@@H](CC(N)=O)C(=O)N[C@H](C(=O)NCC(=O)N[C@@H](CO)C(=O)N[C@@H](CCCCN)C(=O)N[C@@H](C)C(=O)N[C@@H](Cc1ccccc1)C(N)=O)C(C)C)[C@@H](C)O)C(C)C)C(C)C)C(C)C`, the IC50 in assay [1] turned out to be 10 nM. The EC50 in the assay filed under Cavia porcellus [2] worked out at 65 nM; in the assay filed under Cavia porcellus [4], 77 nM; in the assay filed under Cavia porcellus [5], 114 nM; in the assay filed under Rattus norvegicus [8], 3.2 nM. For the same compound, the Relative potency in the assay listed under Cavia porcellus [3] worked out at 34; in the assay listed under Cavia porcellus [6] it was 27; in the assay filed under Cavia porcellus [7], 43; in the assay filed under Rattus norvegicus [9] it was 48.

Turning to `CC(C)C[C@H](NC(=O)CNC(=O)[C@H](C)NC(=O)[C@H](CC(C)C)NC(=O)[C@H](CCCN=C(N)N)NC(=O)[C@H](Cc1c[nH]cn1)NC(=O)[C@@H](N)[C@@H](C)O)C(=O)N[C@@H](CC(C)C)C(=O)N[C@@H](CO)C(=O)N[C@@H](CCCN=C(N)N)C(=O)N[C@@H](CO)C(=O)NCC(=O)NCC(=O)N[C@H](C(=O)N[C@H](C(=O)N[C@@H](CCCCN)C(=O)N[C@@H](CC(N)=O)C(=O)N[C@@H](CC(N)=O)C(=O)N[C@@H](Cc1ccccc1)C(=O)N[C@H](C(=O)N1CCC[C@H]1C(=O)N[C@H](C(=O)N[C@@H](CC(N)=O)C(=O)N[C@H](C(=O)NCC(=O)N[C@@H](CO)C(=O)N[C@@H](CCCCN)C(=O)N[C@@H](C)C(=O)N[C@@H](Cc1ccccc1)C(N)=O)C(C)C)[C@@H](C)O)C(C)C)C(C)C)C(C)C`, the EC50 in the assay filed under Cavia porcellus [2] was 215 nM; in the assay listed under Cavia porcellus [4] it was 180 nM; in the assay listed under Cavia porcellus [5], 225 nM; in the assay listed under Rattus norvegicus [8], 7.6 nM.

On to `CC(C)C[C@H](NC(=O)CNC(=O)[C@H](C)NC(=O)[C@H](CC(C)C)NC(=O)[C@H](CCCN=C(N)N)NC(=O)[C@H](Cc1c[nH]cn1)NC(=O)[C@H](C)NC(=O)[C@@H](N)C(C)C)C(=O)N[C@@H](CC(C)C)C(=O)N[C@@H](CO)C(=O)N[C@@H](CCCN=C(N)N)C(=O)N[C@@H](CO)C(=O)NCC(=O)NCC(=O)N[C@H](C(=O)N[C@H](C(=O)N[C@@H](CCCCN)C(=O)N[C@@H](CC(N)=O)C(=O)N[C@@H](CC(N)=O)C(=O)N[C@@H](Cc1ccccc1)C(=O)N[C@H](C(=O)N1CCC[C@H]1C(=O)N[C@H](C(=O)N[C@@H](CC(N)=O)C(=O)N[C@H](C(=O)NCC(=O)N[C@@H](CO)C(=O)N[C@@H](CCCCN)C(=O)N[C@@H](C)C(=O)N[C@@H](Cc1ccccc1)C(N)=O)C(C)C)[C@@H](C)O)C(C)C)C(C)C)C(C)C`, for which the IC50 in assay [1] is 6.8 nM. Also, the EC50 was 117 nM in the assay listed under Cavia porcellus [2], 238 nM in the assay listed under Cavia porcellus [4], 193 nM in the assay listed under Cavia porcellus [5] and 2.4 nM in the assay filed under Rattus norvegicus [8]. Further, the Relative potency in the assay filed under Cavia porcellus [3] amounted to 60; in the assay filed under Cavia porcellus [6] it was 82; in the assay listed under Cavia porcellus [7] it was 72; in the assay listed under Rattus norvegicus [9] it was 36.

With `CC(C)C[C@H](NC(=O)CNC(=O)[C@H](C)NC(=O)[C@H](CC(C)C)NC(=O)[C@H](CCCN=C(N)N)NC(=O)[C@H](C)NC(=O)[C@@H](NC(=O)[C@@H](N)C(C)C)[C@@H](C)O)C(=O)N[C@@H](CC(C)C)C(=O)N[C@@H](CO)C(=O)N[C@@H](CCCN=C(N)N)C(=O)N[C@@H](CO)C(=O)NCC(=O)NCC(=O)N[C@H](C(=O)N[C@H](C(=O)N[C@@H](CCCCN)C(=O)N[C@@H](CC(N)=O)C(=O)N[C@@H](CC(N)=O)C(=O)N[C@@H](Cc1ccccc1)C(=O)N[C@H](C(=O)N1CCC[C@H]1C(=O)N[C@H](C(=O)N[C@@H](CC(N)=O)C(=O)N[C@H](C(=O)NCC(=O)N[C@@H](CO)C(=O)N[C@@H](CCCCN)C(=O)N[C@@H](C)C(=O)N[C@@H](Cc1ccccc1)C(N)=O)C(C)C)[C@@H](C)O)C(C)C)C(C)C)C(C)C`, the concentration giving a half-maximal response (EC50) in the assay listed under Cavia porcellus [2] was found to be 95 nM; in the assay listed under Cavia porcellus [4], 129 nM; in the assay listed under Cavia porcellus [5] it was 179 nM; in the assay listed under Rattus norvegicus [8] it was 3.2 nM.

For H-VTHALAGLLSRSGGVVKNNFVPTNVGSKAF-NH2, the concentration for half-maximal inhibition (IC50) in assay [1] was 33 nM. Also, the half-maximal effective concentration (EC50) came to 58 nM in the assay filed under Cavia porcellus [2], 83 nM in the assay filed under Cavia porcellus [4], 106 nM in the assay filed under Cavia porcellus [5] and 3.1 nM in the assay listed under Rattus norvegicus [8]. For the same compound, the Relative potency was 30 in the assay filed under Cavia porcellus [3], 29 in the assay filed under Cavia porcellus [6], 40 in the assay listed under Cavia porcellus [7] and 46 in the assay filed under Rattus norvegicus [9].

Regarding `CC(C)C[C@H](NC(=O)CNC(=O)[C@H](C)NC(=O)[C@H](CC(C)C)NC(=O)[C@H](CCCN=C(N)N)NC(=O)[C@H](Cc1c[nH]cn1)NC(=O)[C@@H](NC(=O)[C@@H](NC(=O)[C@@H]1CSSC[C@H](NC(=O)[C@H](C)N)C(=O)N[C@@H](CC(=O)O)C(=O)N[C@@H]([C@@H](C)O)C(=O)N[C@@H](C)C(=O)N[C@@H]([C@@H](C)O)C(=O)N1)C(C)C)[C@@H](C)O)C(=O)N[C@@H](CC(C)C)C(=O)N[C@@H](CO)C(=O)N[C@@H](CCCN=C(N)N)C(=O)N[C@@H](CO)C(=O)NCC(=O)NCC(=O)N[C@H](C(=O)N[C@H](C(=O)N[C@@H](CCCCN)C(=O)N[C@@H](CC(N)=O)C(=O)N[C@@H](CC(N)=O)C(=O)N[C@@H](Cc1ccccc1)C(=O)N[C@H](C(=O)N1CCC[C@H]1C(=O)N[C@H](C(=O)N[C@@H](CC(N)=O)C(=O)N[C@H](C(=O)NCC(=O)N[C@@H](CO)C(=O)N[C@@H](CCCCN)C(=O)N[C@@H](C)C(=O)N[C@@H](Cc1ccccc1)C(N)=O)C(C)C)[C@@H](C)O)C(C)C)C(C)C)C(C)C`, the EC50 in the assay listed under Cavia porcellus [2] stood at 8.7 nM; in the assay listed under Cavia porcellus [4] it was 19 nM; in the assay filed under Cavia porcellus [5], 7.9 nM; in the assay listed under Rattus norvegicus [8] it was 1.4 nM.

For `CC(C)C[C@H](NC(=O)CNC(=O)[C@H](C)NC(=O)[C@H](CC(C)C)NC(=O)[C@@H](N)CCCN=C(N)N)C(=O)N[C@@H](CC(C)C)C(=O)N[C@@H](CO)C(=O)N[C@@H](CCCN=C(N)N)C(=O)N[C@@H](CO)C(=O)NCC(=O)NCC(=O)N[C@H](C(=O)N[C@H](C(=O)N[C@@H](CCCCN)C(=O)N[C@@H](CC(N)=O)C(=O)N[C@@H](CC(N)=O)C(=O)N[C@@H](Cc1ccccc1)C(=O)N[C@H](C(=O)N1CCC[C@H]1C(=O)N[C@H](C(=O)N[C@@H](CC(N)=O)C(=O)N[C@H](C(=O)NCC(=O)N[C@@H](CO)C(=O)N[C@@H](CCCCN)C(=O)N[C@@H](C)C(=O)N[C@@H](Cc1ccccc1)C(N)=O)C(C)C)[C@@H](C)O)C(C)C)C(C)C)C(C)C`, the EC50 in the assay listed under Cavia porcellus [2] came to 30 nM; in the assay listed under Cavia porcellus [4] it was 65 nM; in the assay listed under Cavia porcellus [5], 89 nM; in the assay listed under Rattus norvegicus [8], 1.4 nM.

For H-VTHRAAGLLSRSGGVVKNNFVPTNVGSKAF-NH2, in assay [1], the concentration for half-maximal inhibition (IC50) is 22 nM. Moreover, the EC50 in the assay listed under Cavia porcellus [2] was found to be 89 nM; in the assay filed under Cavia porcellus [4], 116 nM; in the assay listed under Cavia porcellus [5] it was 116 nM; in the assay filed under Rattus norvegicus [8], 2.2 nM. Moreover, the Relative potency is listed as 46 in the assay filed under Cavia porcellus [3], 40 in the assay filed under Cavia porcellus [6], 43 in the assay listed under Cavia porcellus [7] and 33 in the assay filed under Rattus norvegicus [9].

Take `CC(C)C[C@H](NC(=O)CNC(=O)[C@H](C)NC(=O)[C@H](CC(C)C)NC(=O)[C@H](CCCNC(=N)N)NC(=O)[C@H](Cc1cnc[nH]1)NC(=O)[C@@H](NC(=O)[C@@H](N)C(C)C)[C@@H](C)O)C(=O)N[C@@H](CC(C)C)C(=O)N[C@@H](CO)C(=O)N[C@@H](CCCNC(=N)N)C(=O)N[C@@H](CO)C(=O)NCC(=O)NCC(=O)N[C@H](C(=O)N[C@H](C(=O)N[C@@H](CCCCN)C(=O)N[C@@H](CC(N)=O)C(=O)N[C@@H](CC(N)=O)C(=O)N[C@@H](Cc1ccccc1)C(=O)N[C@H](C(=O)N1CCC[C@H]1C(=O)N[C@H](C(=O)N[C@@H](CC(N)=O)C(=O)N[C@H](C(=O)NCC(=O)N[C@@H](CO)C(=O)N[C@@H](CCCCN)C(=O)N[C@@H](C)C(=O)N[C@@H](Cc1ccccc1)C(N)=O)C(C)C)[C@@H](C)O)C(C)C)C(C)C)C(C)C`: the EC50 came to 194 nM in the assay listed under Cavia porcellus [2], 290 nM in the assay listed under Cavia porcellus [4], 267 nM in the assay listed under Cavia porcellus [5] and 6.7 nM in the assay listed under Rattus norvegicus [8].
